Measured values as given in PubChem BioAssay.
Calls of active or inactive are those of the source.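 The calls were made as follows, unless noted: active = viability at or under a set limit in both replicates, limit being median viability minus 3 SD (cut at about 48% in these data, passing the limit was not always enough); inconclusive = at or under the limit in just one replicate; inactive = at or above the limit in both replicates.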

Legend:
[1] = HUVEC growth inhibition – cell-based, human, primary screen (AID 575;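 active = viability at or below 30% in both replicate assays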;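 also: 100% = median of untreated cell wells with 0.1% DMSO on each plate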); details: HUVEC proliferation, CellTiter-Glo luminescence, 72 h; at 10 µM; stronger effect = lower value
Summary of the method: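 System: primary human umbilical vein endothelial cells; Quantity: 1250 endothelial cells in each well; Buffer or medium: supplemented EBM, 2% fetal bovine serum; Doses: one dose, 10 µM final, 0.1% DMSO; Incubation: 72 h compound incubation; Technique: ATP-based CellTiter-Glo luminescent read; Evaluation: percent of median DMSO-control luminescence; Controls: vehicle and MePR control wells.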

[2] = H69AR cell proliferation blockers – human, duplicate replicates, primary screen (AID 580); details: H69AR lung tumor cells viability, ATP luminescence, 72 h; at 10 µM; stronger effect = lower value;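 also: 100% = mean luminescence of untreated wells and 0% = no signal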
[3] = MRP1 drug-resistance reversers in H69AR cells – cell-based, doxorubicin co-treatment, pilot screen (AID 601;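 active = viability loss from added drug above about 55%, and viability with drug at most 40%, in both replicates, limit read from the data, passing the limit was not always enough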); details: CellTiter-Glo, 72 h, at 10 µM; for differential viability (reversal): stronger effect = higher value
[4] = yeast transport mutant growth inhibition pilot in 384-well plates, post-Golgi transport modulator project (AID 636; in the data active = inhibition above about 31%); details: absorbance 615 nm, about 18 h, stronger effect = higher value
[5] = growth suppression of yeast trafficking mutant, preliminary HTS, modulators of trafficking downstream of Golgi apparatus project, 1536-format plate, OD 615 nm (AID 637; in the data active = inhibition above about 30%); details: yeast transport mutant growth, absorbance 615 nm, 18 h; stronger effect = higher value
[6] = H69AR cells + 2 uM doxorubicin, measured here: viability with 2 uM doxorubicin, stronger effect = lower value
[7] = H69AR cells, compound alone cytotoxicity

SMILES	viability [1]	viability [2]	differential viability (reversal) ([3]; H69AR cells + 2 uM doxorubicin)	viability [3, 6]	viability [3, 7]	inhibition [4]	inhibition [5]
CC1(c2ccc(OC(F)F)cc2)NC(=O)N(CC(=O)Nc2ccc3c(c2)OCO3)C1=O (configuration not stated)	81.6% (inactive)	91.7% (inactive)	-2.95% (inactive)	94.7%	91.7%	-5.71% (inactive)	-3.65% (inactive)
Cc1ccc(C)c(SCC(=O)Nc2nnc(-c3ccccc3)o2)c1	48.4% (inactive)	74.9% (inactive)	-0.675% (inactive)	75.6%	74.9%	-3.64% (inactive)	-1.27% (inactive)
CSc1cccc(NC(=O)CN(C)S(=O)(=O)c2ccccc2)c1	74.9% (inactive)	95.1% (inactive)	15.1% (inactive)	80%	95.1%	-4.93% (inactive)	1.27% (inactive)
C=Cn1c(N2CCOCC2)nc2c1c(=O)[nH]c(=O)n2C	98.8% (inactive)	97.1% (inactive)	8.31% (inactive)	88.8%	97.1%	-4.8% (inactive)	1.59% (inactive)
COc1ccc(OC(C)C(=O)N2CCN(c3ccccn3)CC2)cc1 (configuration not stated)	106% (inactive)	94.4% (inactive)	5.04% (inactive)	89.3%	94.4%	-3.95% (inactive)	-0.32% (inactive)
S=c1[nH]ncn1-c1ccccn1	81.6% (inactive)	93.9% (inactive)	-4.69% (inactive)	98.6%	93.9%	-5.33% (inactive)	-0.63% (inactive)
COc1ccc(CCNC(=O)c2nc3ncccn3n2)cc1OC	113% (inactive)	102% (inactive)	7.66% (inactive)	94.5%	102%	-4.08% (inactive)	7.78% (inactive)
Cc1cccc(NC(=O)c2oc3c(c2C)C(=O)CC(C)(C)C3)n1	106% (inactive)	92.3% (inactive)	9.28% (inactive)	83%	92.3%	-6.27% (inactive)	-3.49% (inactive)
CCC1(CC)C(=O)N(C)C(=O)NC1=NCc1ccccc1	110% (inactive)	93.1% (inactive)	-1.67% (inactive)	94.7%	93.1%	-7.07% (inactive)	3.02% (inactive)
Cc1cc2c(c(=O)n1CCN(C)C)C(c1ccncc1)C(C#N)=C(N)O2 (configuration not stated)	103% (inactive)	103% (inactive)	0.98% (inactive)	102%	103%	-2.37% (inactive)	-6.51% (inactive)
O=c1cc(CSc2nnnn2-c2ccccc2)nc2scc(-c3ccccc3)n12	92% (inactive)	101% (inactive)	6.61% (inactive)	93.9%	101%	0.13% (inactive)	-7.62% (inactive)
O=S(=O)(c1ccccc1)N1CCSC1c1ccco1 (configuration not stated)	83.6% (inactive)	72.2% (inactive)	-15.6% (inactive)	87.9%	72.2%	-0.13% (inactive)	5.56% (inactive)
CCn1c(SCC(=O)NCCc2ccc(Cl)cc2)nnc1-c1cccs1	87.7% (inactive)	98.9% (inactive)	4.62% (inactive)	94.3%	98.9%	4.03% (inactive)	3.17% (inactive)
O=C(Nc1ccc2c(c1)C(=O)N(C1CCCCC1)C2=O)C1CCCO1 (configuration not stated)	90.8% (inactive)	90.9% (inactive)	-1.69% (inactive)	92.6%	90.9%	-3.33% (inactive)	-0.63% (inactive)
COc1ccc(N2C(=O)CC(N3CCN(S(=O)(=O)c4c(F)cccc4F)CC3)C2=O)cc1OC (configuration not stated)	107% (inactive)	103% (inactive)	8.42% (inactive)	94.3%	103%	-2.34% (inactive)	-6.35% (inactive)
O=C(NCCN1CCCCCC1)c1ccc(N2CCCC2=O)cc1	91% (inactive)	95.9% (inactive)	3.38% (inactive)	92.5%	95.9%	-7.2% (inactive)	12.5% (inactive)
COc1ccc(CCNS(=O)(=O)c2ccc(C(=O)NCc3ccco3)cc2)cc1OC	83.4% (inactive)	80.9% (inactive)	-4.64% (inactive)	85.6%	80.9%	1.3% (inactive)	10.9% (inactive)
Cc1ccc(NC(=O)C2CCCNC2=O)nc1 (configuration not stated)	106% (inactive)	97.8% (inactive)	3.79% (inactive)	94%	97.8%	-0.13% (inactive)	-2.7% (inactive)
COc1ccc(C(F)(F)F)cc1NC(=O)c1nc2nc(C)cc(C(F)F)n2n1	94% (inactive)	79.9% (inactive)	-3.77% (inactive)	83.7%	79.9%	-1.56% (inactive)	-0.16% (inactive)
O=C(O)C1C2CCC(O2)C1C(=O)Nc1cccc(F)c1 (configuration not stated)	80.9% (inactive)	90.8% (inactive)	10.3% (inactive)	80.5%	90.8%	-4.74% (inactive)	3.02% (inactive)
O=C(Nc1ccc2c(c1)OCO2)c1cccc(Cl)c1	71.4% (inactive)	104% (inactive)	13.2% (inactive)	90.3%	104%	-3.87% (inactive)	16.8% (inactive)

SMILES	viability [1]	viability [2]	differential viability (reversal) ([3]; H69AR cells + 2 uM doxorubicin)	viability [3, 6]	viability [3, 7]	inhibition [4]	inhibition [5]
COc1ccc(S(=O)(=O)NCc2ccco2)cc1-c1nnc2c3ccccc3c(C)nn12	88.1% (inactive)	83.9% (inactive)	-10.3% (inactive)	94.2%	83.9%	-5.92% (inactive)	7.14% (inactive)
Cc1ccc(OCc2nnc(SCC(=O)Nc3ccc4c(c3)OCO4)n2C)cc1	91.2% (inactive)	76.9% (inactive)	-22.4% (inactive)	99.3%	76.9%	-7.07% (inactive)	6.98% (inactive)
CN1CCN(S(=O)(=O)c2ccc(NC(=O)c3ccc(F)cc3)cc2)CC1	94.2% (inactive)	96.8% (inactive)	7.89% (inactive)	88.9%	96.8%	-4% (inactive)	-5.08% (inactive)
CCNc1ccc2c(Cl)cc(=O)oc2c1	68.2% (inactive)	79.8% (inactive)	5.29% (inactive)	74.5%	79.8%	-5.73% (inactive)	-1.59% (inactive)
CC(=O)N1CCN(S(=O)(=O)c2ccc(S(=O)(=O)NC3CC3)cc2)CC1	112% (inactive)	92.3% (inactive)	5.03% (inactive)	87.3%	92.3%	-6.8% (inactive)	2.86% (inactive)
CC(NS(=O)(=O)c1ccc(OCC(=O)N2CCOCC2)c(Cl)c1)c1ccccc1 (configuration not stated)	94.9% (inactive)	94.7% (inactive)	0.355% (inactive)	94.4%	94.7%	-6.53% (inactive)	4.76% (inactive)
COc1ccc(-n2c(N)c(C(=O)NCc3ccco3)c3nc4ccccc4nc32)c(OC)c1	61.8% (inactive)	11% (active)	-1.38% (inactive)	12.4%	11%	-0.8% (inactive)	-0.16% (inactive)
CCOCCCNC(=O)c1ccc2c(c1)ncn2C1CCCC1	91% (inactive)	95.8% (inactive)	7.26% (inactive)	88.5%	95.8%	2.24% (inactive)	-3.81% (inactive)
CSc1nc2ccc(S(=O)(=O)N3CCOCC3)cc2s1	101% (inactive)	89.9% (inactive)	-4.54% (inactive)	94.4%	89.9%	-6.53% (inactive)	2.06% (inactive)
Cn1nc(-c2ccc(C(=O)N3CCN(c4ccccc4)CC3)cc2)c2ccccc2c1=O	71.2% (inactive)	92.4% (inactive)	3.5% (inactive)	88.9%	92.4%	0.26% (inactive)	27.3% (inactive)
Nc1nc(Nc2ccc(Cl)cc2Cl)nc(C(F)(F)F)n1	73.9% (inactive)	89.8% (inactive)	11.7% (inactive)	78%	89.8%	-5.6% (inactive)	11.3% (inactive)
CC1Cc2ccccc2N1C(=O)Cc1cccs1 (configuration not stated)	84.8% (inactive)	108% (inactive)	16.1% (inactive)	92.3%	108%	-1.71% (inactive)	2.06% (inactive)
CN(C(=O)c1c(Cl)nc2sccn12)C1CCCCC1	106% (inactive)	93.9% (inactive)	16.4% (inactive)	77.5%	93.9%	-5.53% (inactive)	-5.4% (inactive)
O=C1CC(C(=O)Nc2ccccc2)C2(CCCC2)O1 (configuration not stated)	98.4% (inactive)	93.9% (inactive)	3.1% (inactive)	90.8%	93.9%	-2.6% (inactive)	-2.38% (inactive)
O=C(NCc1ccco1)c1cccc(-c2nnc(-c3ccccc3)o2)c1	59.4% (inactive)	85.8% (inactive)	5.49% (inactive)	80.3%	85.8%	-4.8% (inactive)	2.86% (inactive)
O=C(O)C1CC(=O)N(c2ccc(OCc3c(F)cccc3Cl)cc2)C1 (configuration not stated)	105% (inactive)	105% (inactive)	4.8% (inactive)	101%	105%	-0.52% (inactive)	-1.9% (inactive)
O=C(NC1CC2CCC1C2)c1ccc(CN2CCOCC2)cc1 (configuration not stated)	99.9% (inactive)	96.9% (inactive)	2.98% (inactive)	93.9%	96.9%	-2.89% (inactive)	-2.7% (inactive)
COC(=O)c1ccc2c(c1)C(=O)N(C1CCCCC1)C2=O	105% (inactive)	104% (inactive)	7.39% (inactive)	96.7%	104%	-2.93% (inactive)	1.11% (inactive)
Cc1ccccc1CN1CCN(C(=O)c2cccc(F)c2)CC1	94.7% (inactive)	101% (inactive)	4.51% (inactive)	96.9%	101%	-1.87% (inactive)	-0.16% (inactive)
O=C(NCc1nc2ccccc2[nH]1)c1ccco1	106% (inactive)	90.7% (inactive)	7.09% (inactive)	83.7%	90.7%	-4.13% (inactive)	-1.9% (inactive)
